From PubChem
TDP2 absorb – human TDP2 enzyme inhibitors, primary screen, biochemical, epi absorbance, recombinant enzyme; inhibition, % at 12.8 µM; T5PNP hydrolysis, p-nitrophenol absorbance 415 nm; Tyrosyl-DNA phosphodiesterase 2 (Homo sapiens), O95551; 370,000 compounds, 0.34% hits;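 active means inhibition above the mean of all tested compounds plus 3 SD, set per campaign, cut at about 25% in these data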;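 further: 0% = DMSO with enzyme and 100% = buffer with substrate but no TDP2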
Target sequence (O95551 whole entry, looked up): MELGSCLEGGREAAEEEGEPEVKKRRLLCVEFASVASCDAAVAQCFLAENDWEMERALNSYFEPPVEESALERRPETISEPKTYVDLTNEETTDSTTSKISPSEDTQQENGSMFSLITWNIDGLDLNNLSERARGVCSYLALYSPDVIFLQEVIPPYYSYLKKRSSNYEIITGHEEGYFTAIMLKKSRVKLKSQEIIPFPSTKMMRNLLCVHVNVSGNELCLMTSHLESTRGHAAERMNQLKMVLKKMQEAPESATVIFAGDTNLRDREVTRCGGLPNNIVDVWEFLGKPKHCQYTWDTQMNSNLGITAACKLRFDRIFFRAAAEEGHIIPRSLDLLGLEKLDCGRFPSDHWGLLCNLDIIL
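System: recombinant human TDP2 / Amount: 120 nM TDP2 per well / Also added: 5 mM T5PNP chromogenic substrate / Doses: 12.8 µM single point, 1% DMSO / Incubation: 2 h at 37 °C / Detection: p-Nitrophenol epi absorbance / Evaluation: % inhibition relative to enzyme-containing and enzyme-free wells / Repeats: singlicate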
LEDGF integ inh – blockers of LEDGF/p75-dependent integrase strand transfer – biochemical, TR-FRET, high throughput, primary screen. inhibition, % at 3.7 µM. TR-FRET IN-LEDGF/p75 DNA integration, Eu/Cy5. 370,000 compounds, 0.64% hits. HIV-1 integrase (with human LEDGF/p75);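 active means inhibition above the screen-wide mean plus 3 SD, cut at about 13% in these data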;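 further: signal is the Cy5 over europium emission ratio at 671 and 618 nm; 0% = plate median of compound wells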
Rin1 Abl inh – inhibitors of Rin1-Abl protein binding, primary screen, biochemical, TR-FRET | Tyrosine-protein kinase ABL1 (Homo sapiens) + Ras and Rab interactor 1 (Homo sapiens), … | inhibition, % at 7.35 µM | 360,000 compounds, 0.4% hits; in the data active means inhibition above about 5%, passing the limit was not always enough
MBD2 DNA inh – inhibitors of MBD2 binding to methylated DNA, primary screen, biochemical, TR-FRET, DNA-binding domain, human; Methyl-CpG-binding domain protein 2 (Homo sapiens), Q9UBB5; MBD2 binding to methylated oligonucleotide; inhibition, % at 4.4 µM; 370,000 compounds, 0.31% hits; in the data active means inhibition above about 13%
UHRF1 MBD2 ctr – UHRF1 methylated DNA binding inhibitors, primary screen, counter-screen for MBD2 inhibitor project, biochemical, TR-FRET, human UHRF1, single concentration. inhibition, % at 4.4 µM. 370,000 compounds, 0.75% hits. UHRF1 binding to methylated oligo. AID 687016, 2013; in the data active means inhibition above about 21%;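 further: UHRF1 SRA domain binding a hemimethylated CpG hairpin DNA probe; 0% = median of test compound wells and 100% = reference inhibitor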
TDP2 confirm – human TDP2 enzyme inhibitors, retest, confirmation, biochemical, epi absorbance, recombinant enzyme. shares compounds with TDP2 absorb. absorbance read-out. inhibition, % at 12.8 µM. 1,100 compounds, 22% hits. AID 743263, 2014; in the data active means inhibition above about 25%;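 further: 0% = vehicle with enzyme and 100% = no enzyme buffer only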
An asterisk follows results filed as active; / = no result shown. Sampled rows, rich in hits. Any-hit rate of the full collection: about 1.9%.

SMILES	TDP2 absorb	LEDGF integ inh	Rin1 Abl inh	MBD2 DNA inh	UHRF1 MBD2 ctr	TDP2 confirm
O=C(Cc1ccccc1Cl)NC1(O)C(=O)c2ccccc2C1=O	47.4*	-0.9	0.5	-8.3	-7.8	54.1*
O=c1[nH]c(Nc2ccccn2)cc2ccccc12	49.1*	7.2	0.5	-10.8	-5.1	27.4*
N=C1/C(=C\c2ccc(-c3cc(Cl)cc(Cl)c3)o2)C(=O)N=C2SC=C(c3ccccc3)N12	-5.1	2.6	1.0	0.6	2.2	/
COc1ccccc1CNS(=O)(=O)c1ccc(-n2cnnn2)c(C)c1	2.7	-1.1	0.8	3.8	-0.8	/
O=C(NC(=S)Nc1ccccc1N1CCCC1)c1ccco1	38.1*	2.7	-5.4	-2.2	-6.6	29.4*
Fc1cccc(Cc2c(-c3cccc(Br)c3)nc3c(Cl)cc(C(F)(F)F)cn23)c1	-3.5	3.6	1.9	0.9	0.1	/
COc1ccc(-c2csc3ncnc(N4CCN(S(=O)(=O)c5cccc(C(F)(F)F)c5)CC4)c23)cc1	24.7*	4.1	-0.6	1.9	3.7	0.8
O=C(NCc1ccccc1Cl)C1CCCN(c2ncccn2)C1 (configuration not stated)	-6.0	-0.8	/	-2.5	0.7	/
O=C1NC(=O)/C(=C/c2ccccc2OCc2ccccc2)S1	25.4*	2.9	-1.1	-5.2	-1.8	12.2
O=C(Nc1ccc(F)cc1)OCc1cn(Cc2ccc(F)cc2)nn1	-5.9	3.2	/	-2.8	-2.2	/
COc1cc2c(=O)n(CCC(=O)NCC3CCCO3)c(=O)n(CC(=O)Nc3ccc(F)cc3)c2cc1OC (configuration not stated)	24.5*	1.5	0.6	-4.5	1.8	-6.7
COC(=O)c1ccc2nc(-c3ccc(C)cc3)c(Cc3ccsc3)n2c1	1.1	3.6	2.4	-2.2	20.2	/
O=C(COC(=O)c1nc(Cl)ccc1Cl)c1ccccc1Cl	29.3*	0.8	3.1	-5.7	-2.2	0.1
COC(=O)[C@H](CC(C)C)N(CCCc1cn(CC2CCCCC2)nn1)S(=O)(=O)c1ccccc1Br	-3.5	-5.0	/	3.0	-0.8	/
COc1cccc(N(CC(=O)NC2CCCCC2)C(=O)CCC(=O)Nc2nccs2)c1	28.7*	2.1	2.4	1.9	-3.1	4.2
Cc1cc(C(=O)N/N=C/c2c(CO)cnc(C)c2O)c2ccccc2n1	-18.6	-7.3	-4.1	-8.4	-5.1	/
CCOc1ccc(N2C(=O)c3cccnc3C2=O)cc1	3.4	-0.8	-1.1	-5.8	-0.9	/
COc1ccc2nc(NC(=O)CSc3ccccc3)sc2c1	25.7*	0.9	1.6	-2.1	-1.6	5.1
COC(=O)CCC(=O)OC1(C)C(=O)C=C2C=C(C3CC3)N(C(CO)CO)C=C2C1=O (configuration not stated)	29.9*	2.0	-0.9	0.3	-1.9	13.6
COC(=O)CCC(=O)OC1(C)C(=O)C=C2C=C(C3CC3)N(CCCOC(C)C)C=C2C1=O (configuration not stated)	/	/	1.6	/	/	/
COc1cc(Cc2nccc3cc(OC)c(OC)cc23)c(S(=O)(=O)O)cc1OC	40.5*	5.1	-2.2	2.6	12.9	3.6
CCOC(=O)c1c(NC(=O)c2ccco2)n(C2CCCCC2)c2nc3ccccc3nc12	59.8*	8.5	3.9	-0.5	11.6	60.2*
CCOC(=O)c1sc(N/N=C/c2ccccc2)nc1C	-10.8	1.9	0.9	-3.1	0.3	/
O=C(Nc1c(-c2ccccc2)[nH][nH]c1=O)c1ccc(Br)cc1	33.3*	3.9	3.1	-3.6	-0.5	16.4
O=C(Nc1c(-c2ccccc2)[nH][nH]c1=O)c1ccc2ccccc2c1	7.9	-2.1	/	-2.6	-4.1	/
SMILES	TDP2 absorb	LEDGF integ inh	Rin1 Abl inh	MBD2 DNA inh	UHRF1 MBD2 ctr	TDP2 confirm
CCN(CC)c1ccc2cc(-c3nc(-c4cc5ccccc5oc4=O)cs3)c(=O)oc2c1	31.6*	0.8	2.4	7.6	15.4	5.3
COc1ccc(/C=C(/NC(=O)c2ccccc2)C(=O)N2CCCCC2)cc1OC	9.8	1.7	-3.2	-1.3	-0.6	/
O=C1c2ccccc2C(=O)C12OC2c1cccc2ccccc12 (configuration not stated)	73.5*	11.2	13.3*	-5.3	4.7	75.8*
COC(=O)[C@]12C[C@H](CC(=O)NCc3cccc4ccccc34)C(=O)N(Cc3ccco3)C1=C[C@H](C(C)C)O[C@@H]2C1CC1	-0.6	-2.2	/	-0.2	-2.4	/
O=C1c2nccnc2C(=O)N1c1ccc(C(F)(F)F)cc1	27.6*	-1.5	-1.2	1.2	2.4	1.2
Cc1ccccc1CN1CCCCC(NC(=O)Nc2cccc(F)c2)C1=O (configuration not stated)	-0.3	-0.9	/	0.0	-2.7	/
Cc1ccc(NC2=C/C(=N/S(=O)(=O)c3cccs3)c3ccccc3C2=O)cc1	36.1*	2.2	0.0	2.1	-3.4	41.0*
O=C(NCC(=O)N1CCN(C(=O)c2ccco2)CC1)c1ccc(Br)cc1	25.2*	3.1	2.1	-5.5	-0.2	-4.3
COC(=O)CCC(=O)OC1(C)C(=O)C=C2C=C(C3CC3)N(CCCCO)C=C2C1=O (configuration not stated)	30.5*	8.2	-5.5	-3.8	4.9	13.3
CCCC[C@H]1C2CC(OC(=O)Nc3cccc(F)c3)C(C2)[C@H]2CCCCN21 (some centres not stated)	-6.9	3.0	/	-3.0	-0.7	/
COc1ccc(-c2[nH][nH]c(=O)c2NC(=O)c2ccc(C)cc2)cc1	24.6*	1.9	3.6	-5.8	-0.3	30.5*
Cc1ccnc(NS(=O)(=O)c2ccc(NC(=O)c3ccc(C)o3)cc2)n1	1.4	1.1	-4.7	-1.8	0.3	/
CN1C(=O)NC(c2ccccc2[N+](=O)[O-])C2=C1CC(C)(C)CC2=O (configuration not stated)	30.6*	3.7	1.7	-4.0	-5.8	12.7
O=C(Cn1c(-c2cncs2)nc2ccccc21)N1CCCCC1	-0.5	-1.6	/	-3.3	1.3	/
COc1cc(Cc2nccc3cc(OC)c(OC)cc23)c(NC(C)=O)cc1OC	1.2	0.7	-1.4	2.5	1.8	/
O=C(Nc1ccccc1)/C(=C/c1ccc([N+](=O)[O-])cc1)NC(=O)c1ccco1	24.6*	3.1	1.3	-2.5	-0.6	2.6
O=C(CCC(=O)NC1CCCCC1)NCc1ccc(F)cc1	48.4*	-2.1	-2.5	2.8	-1.6	-1.1
